Calls of active or inactive are those of the source. The calls are words filed in the database; no cut-off is given here.

For ten molecules, Activity, IC50 and inhibition results are on record in ChEMBL document CHEMBL1137816, “New polyhydroxylated pyrrolidine, piperidine, and pyrrolizidine alkaloids from Scilla sibirica” (J Nat Prod, 2002).

The target of test [1] is T1, Beta-galactosidase (Bos taurus) (UniProt Q58D55).
T1 sequence (whole entry): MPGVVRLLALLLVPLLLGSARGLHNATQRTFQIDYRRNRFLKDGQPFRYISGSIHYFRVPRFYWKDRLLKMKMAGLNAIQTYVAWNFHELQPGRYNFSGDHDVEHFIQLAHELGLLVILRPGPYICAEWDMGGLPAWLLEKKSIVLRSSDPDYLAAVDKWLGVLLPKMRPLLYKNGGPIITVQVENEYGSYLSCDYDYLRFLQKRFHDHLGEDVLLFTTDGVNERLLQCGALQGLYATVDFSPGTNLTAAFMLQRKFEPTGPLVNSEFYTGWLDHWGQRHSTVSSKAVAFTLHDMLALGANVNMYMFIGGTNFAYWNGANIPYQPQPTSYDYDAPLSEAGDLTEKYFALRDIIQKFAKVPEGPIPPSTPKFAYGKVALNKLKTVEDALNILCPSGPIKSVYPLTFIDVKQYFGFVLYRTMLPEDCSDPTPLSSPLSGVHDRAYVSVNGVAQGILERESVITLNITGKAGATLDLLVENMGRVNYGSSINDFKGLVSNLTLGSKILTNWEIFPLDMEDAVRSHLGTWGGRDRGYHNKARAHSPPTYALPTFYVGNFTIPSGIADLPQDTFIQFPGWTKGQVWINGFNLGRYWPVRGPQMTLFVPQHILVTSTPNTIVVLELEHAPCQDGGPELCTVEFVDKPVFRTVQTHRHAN
Briefly: Inhibition of bovine liver beta-galactosidase assessed as p-nitrophenol release at 1000 uM after 30 mins by spectrophotometry. The method in brief:
(§1)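 p-Nitrophenyl glycoside substrates: Penicillium decumbens α-L-rhamnosidase at pH 4.5, bovine epididymis α-L-fucosidase at pH 5.5, bovine liver β-galactosidase at pH 6.8. β-Mannosidase came from rat epididymal fluid purified from epididymis, with p-nitrophenyl-β-D-mannoside at pH 5.2. Enzyme, substrate and inhibitor were incubated 30 min at 37 °C. The reaction was stopped with 400 mM Na2CO3, and p-nitrophenol was read at 400 nm.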

Test [2] deals with T2, Tissue alpha-L-fucosidase (Bos taurus) (UniProt Q2KIM0).
T2 sequence (whole entry): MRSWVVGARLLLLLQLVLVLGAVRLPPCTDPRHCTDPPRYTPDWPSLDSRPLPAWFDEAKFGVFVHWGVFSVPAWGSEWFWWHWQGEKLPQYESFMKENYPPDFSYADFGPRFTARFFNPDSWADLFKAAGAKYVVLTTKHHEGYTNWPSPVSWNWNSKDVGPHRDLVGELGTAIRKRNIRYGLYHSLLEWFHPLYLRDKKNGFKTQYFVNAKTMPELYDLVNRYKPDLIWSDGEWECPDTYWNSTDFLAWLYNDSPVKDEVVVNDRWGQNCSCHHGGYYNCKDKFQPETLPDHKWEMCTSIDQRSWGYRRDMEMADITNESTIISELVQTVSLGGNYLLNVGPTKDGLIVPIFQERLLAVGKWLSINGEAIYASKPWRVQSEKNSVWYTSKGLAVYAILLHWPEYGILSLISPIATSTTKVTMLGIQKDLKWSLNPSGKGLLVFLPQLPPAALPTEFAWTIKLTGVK
Briefly: Inhibition of bovine epididymis alpha-L-fucosidase assessed as p-nitrophenol release at 1000 uM after 30 mins by spectrophotometry. In a few lines:
as §1

Test [3] deals with Penicillium decumbens. Briefly: Inhibition of Penicillium decumbens alpha-L-rhamnosidase assessed as p-nitrophenol release at 1000 uM by spectrophotometry. The method in brief:
as §1

Test [4] deals with Oryza sativa. Briefly: Inhibition of rice alpha-glucosidase assessed as D-glucose release at 1000 uM after 10 mins by Glucose B-test. In a few lines:
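Rice α-glucosidase was assayed with maltose as substrate at the enzyme's optimum pH. Incubation with inhibitor was 10 min at 37 °C. Released D-glucose was determined colorimetrically by Glucose B-test.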

Test [5] addresses Oligo-1,6-glucosidase IMA1 (Saccharomyces cerevisiae S288c) (UniProt P53051). Briefly: Inhibition of yeast alpha-glucosidase assessed as D-glucose release at 1000 uM after 30 mins by Glucose B-test.
Test [6] has as its target Lysosomal alpha-glucosidase (Rattus norvegicus) (UniProt Q6P7A9). Briefly: Inhibition of rat intestinal maltase assessed as D-glucose release at 1000 uM after 30 mins by Glucose B-test. In a few lines: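 Brush border membranes from rat small intestine served as the enzyme source, with maltose substrate at pH 5.8. Incubation with inhibitor was 30 min at 37 °C. Released D-glucose was measured colorimetrically by Glucose B-test.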

For test [7] the target is unchanged. Briefly: Inhibition of rat liver lysosome alpha-glucosidase assessed as D-glucose release at 1000 uM after 30 mins by Glucose B-test.
Test [8] is described as follows: Inhibition of rat intestinal amyloglucosidase.
The nature of test [9]: Inhibition of rice alpha-glucosidase assessed as D-glucose release after 10 mins by Glucose B-test. Also on record: species or system Oryza sativa. The method in brief:
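Rice enzyme with maltose as substrate at the enzyme's optimum pH. Incubation with inhibitor ran 10 min at 37 °C. Released D-glucose determined colorimetrically with a glucose test kit.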

For test [10], the target named is T3, Beta-mannosidase (Rattus norvegicus, UniProt Q4FZV0).
T3 sequence (Q4FZV0 whole entry): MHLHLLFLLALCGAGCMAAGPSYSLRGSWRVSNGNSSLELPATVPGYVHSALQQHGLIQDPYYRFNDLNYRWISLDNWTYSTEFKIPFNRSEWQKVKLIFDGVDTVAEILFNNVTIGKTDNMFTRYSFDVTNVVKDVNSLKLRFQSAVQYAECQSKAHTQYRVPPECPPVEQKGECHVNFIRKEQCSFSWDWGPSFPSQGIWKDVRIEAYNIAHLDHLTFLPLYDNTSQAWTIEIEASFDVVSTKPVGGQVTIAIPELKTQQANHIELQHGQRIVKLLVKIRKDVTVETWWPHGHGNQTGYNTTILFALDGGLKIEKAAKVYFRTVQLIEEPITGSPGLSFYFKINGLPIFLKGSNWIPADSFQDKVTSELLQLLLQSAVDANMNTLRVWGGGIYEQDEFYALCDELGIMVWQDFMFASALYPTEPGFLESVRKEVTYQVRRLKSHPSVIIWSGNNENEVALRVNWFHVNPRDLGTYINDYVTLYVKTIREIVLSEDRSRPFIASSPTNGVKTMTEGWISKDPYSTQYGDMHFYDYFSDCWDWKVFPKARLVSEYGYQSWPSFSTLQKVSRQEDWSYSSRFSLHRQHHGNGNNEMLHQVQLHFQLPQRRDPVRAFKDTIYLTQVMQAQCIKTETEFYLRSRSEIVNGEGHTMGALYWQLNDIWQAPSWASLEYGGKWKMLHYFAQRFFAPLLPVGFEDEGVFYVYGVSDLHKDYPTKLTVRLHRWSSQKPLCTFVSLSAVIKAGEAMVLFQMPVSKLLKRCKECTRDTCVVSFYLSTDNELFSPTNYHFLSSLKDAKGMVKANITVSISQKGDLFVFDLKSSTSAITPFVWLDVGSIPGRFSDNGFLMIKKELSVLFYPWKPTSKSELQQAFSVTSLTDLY
Briefly: Inhibition of rat epididymis beta-mannosidase assessed as p-nitrophenol release after 30 mins by spectrophotometry. The method in brief: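 Source was rat epididymal fluid purified from epididymis. Assayed at pH 5.2 with p-nitrophenyl-β-D-mannoside, incubated with inhibitor 30 min at 37 °C. Stopped with 400 mM Na2CO3; p-nitrophenol read at 400 nm.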

The target of test [11] is T4, Beta-galactosidase (Bos taurus, UniProt Q58D55).
T4 sequence (Q58D55 whole entry): T1 sequence (whole entry)
Briefly: Inhibition of bovine liver beta-galactosidase assessed as p-nitrophenol release after 30 mins by spectrophotometry. In a few lines: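 Bovine liver enzyme at pH 6.8 with the appropriate p-nitrophenyl glycoside. Incubated with inhibitor 30 min at 37 °C, quenched with 400 mM Na2CO3, and released p-nitrophenol read at 400 nm.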

For test [12], the target named is Alpha-glucosidase MAL12 (Saccharomyces cerevisiae S288c, UniProt P53341). Briefly: Inhibition of yeast alpha-glucosidase assessed as p-nitrophenol release after 30 mins measured at 400 nm.
The target in test [13] is Beta-glucosidase A (Caldicellulosiruptor saccharolyticus, UniProt P10482). Briefly: Inhibition of Caldocellum saccharolyticum beta-glucosidase assessed as p-nitrophenol release after 30 mins measured spectrometrically at 400 nm.
Test [14] deals with Lysosomal alpha-glucosidase (Rattus norvegicus) (UniProt Q6P7A9). Briefly: Inhibition of rat liver lysosome alpha-glucosidase assessed as p-nitrophenol release at 1000 uM after 30 mins measured spectrometrically at 400 nm.
The target in test [15] is T5, Beta-mannosidase (Rattus norvegicus) (UniProt Q4FZV0).
T5 sequence (whole entry): T3 sequence (Q4FZV0 whole entry)
Briefly: Inhibition of rat epididymis beta-mannosidase assessed as p-nitrophenol release at 1000 uM after 30 mins by spectrophotometry. In a few lines: as §1

Test [16] in a line: Inhibition of Penicillium decumbens alpha-L-rhamnosidase assessed as p-nitrophenol release after 30 mins by spectrophotometry. The method in brief:
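Penicillium decumbens enzyme assayed at pH 4.5 with the appropriate p-nitrophenyl glycoside. Substrate, diluted enzyme and inhibitor were incubated 30 min at 37 °C, then stopped with 400 mM Na2CO3. Released p-nitrophenol was read at 400 nm.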

Test [17] addresses Oligo-1,6-glucosidase IMA1 (Saccharomyces cerevisiae S288c) (UniProt P53051). Briefly: Inhibition of yeast alpha-glucosidase assessed as p-nitrophenol release at 1000 uM after 30 mins measured spectrometrically at 400 nm.

Sequence of Oligo-1,6-glucosidase IMA1 (Saccharomyces cerevisiae S288c) (P53051 whole entry): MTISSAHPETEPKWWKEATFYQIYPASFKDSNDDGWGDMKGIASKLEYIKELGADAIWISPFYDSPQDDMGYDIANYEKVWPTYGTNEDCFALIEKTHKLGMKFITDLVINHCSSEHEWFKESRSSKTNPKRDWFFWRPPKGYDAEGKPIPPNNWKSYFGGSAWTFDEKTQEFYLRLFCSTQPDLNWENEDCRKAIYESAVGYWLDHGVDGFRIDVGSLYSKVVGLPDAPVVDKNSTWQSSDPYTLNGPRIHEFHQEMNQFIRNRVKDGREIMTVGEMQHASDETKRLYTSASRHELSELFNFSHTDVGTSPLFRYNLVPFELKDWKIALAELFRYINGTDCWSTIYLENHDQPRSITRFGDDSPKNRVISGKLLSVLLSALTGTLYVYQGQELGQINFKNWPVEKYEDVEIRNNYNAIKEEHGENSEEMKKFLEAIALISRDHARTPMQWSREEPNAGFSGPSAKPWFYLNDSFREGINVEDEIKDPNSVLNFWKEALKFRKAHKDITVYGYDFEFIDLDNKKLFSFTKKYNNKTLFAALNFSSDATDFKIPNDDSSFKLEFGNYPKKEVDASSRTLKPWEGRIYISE
Sequence of Lysosomal alpha-glucosidase (Rattus norvegicus) (Q6P7A9 whole entry): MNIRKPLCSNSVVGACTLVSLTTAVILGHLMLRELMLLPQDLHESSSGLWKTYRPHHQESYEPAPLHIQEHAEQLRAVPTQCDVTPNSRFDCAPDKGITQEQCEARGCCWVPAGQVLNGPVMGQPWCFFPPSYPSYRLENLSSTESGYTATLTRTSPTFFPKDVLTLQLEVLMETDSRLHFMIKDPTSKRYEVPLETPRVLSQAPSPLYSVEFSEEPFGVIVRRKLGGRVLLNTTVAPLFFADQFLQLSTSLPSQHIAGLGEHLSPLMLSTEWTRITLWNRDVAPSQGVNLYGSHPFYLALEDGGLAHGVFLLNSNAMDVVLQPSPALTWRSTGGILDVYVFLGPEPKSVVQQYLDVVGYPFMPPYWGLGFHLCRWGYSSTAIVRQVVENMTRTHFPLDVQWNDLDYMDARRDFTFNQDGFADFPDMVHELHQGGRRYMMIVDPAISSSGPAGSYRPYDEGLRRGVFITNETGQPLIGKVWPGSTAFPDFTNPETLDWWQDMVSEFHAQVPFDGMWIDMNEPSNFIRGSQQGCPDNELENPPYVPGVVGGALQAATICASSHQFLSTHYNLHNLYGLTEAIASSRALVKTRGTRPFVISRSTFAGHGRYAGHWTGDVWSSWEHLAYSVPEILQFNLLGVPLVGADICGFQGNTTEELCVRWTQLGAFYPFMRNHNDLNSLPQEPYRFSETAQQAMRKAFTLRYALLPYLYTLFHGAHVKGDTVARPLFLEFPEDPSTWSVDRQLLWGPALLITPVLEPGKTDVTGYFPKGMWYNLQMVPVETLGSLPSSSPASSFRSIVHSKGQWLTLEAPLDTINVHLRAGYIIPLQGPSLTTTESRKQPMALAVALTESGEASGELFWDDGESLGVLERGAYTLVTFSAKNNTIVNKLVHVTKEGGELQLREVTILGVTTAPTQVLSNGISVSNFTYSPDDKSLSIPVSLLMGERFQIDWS
Sequence of Alpha-glucosidase MAL12 (P53341 whole entry): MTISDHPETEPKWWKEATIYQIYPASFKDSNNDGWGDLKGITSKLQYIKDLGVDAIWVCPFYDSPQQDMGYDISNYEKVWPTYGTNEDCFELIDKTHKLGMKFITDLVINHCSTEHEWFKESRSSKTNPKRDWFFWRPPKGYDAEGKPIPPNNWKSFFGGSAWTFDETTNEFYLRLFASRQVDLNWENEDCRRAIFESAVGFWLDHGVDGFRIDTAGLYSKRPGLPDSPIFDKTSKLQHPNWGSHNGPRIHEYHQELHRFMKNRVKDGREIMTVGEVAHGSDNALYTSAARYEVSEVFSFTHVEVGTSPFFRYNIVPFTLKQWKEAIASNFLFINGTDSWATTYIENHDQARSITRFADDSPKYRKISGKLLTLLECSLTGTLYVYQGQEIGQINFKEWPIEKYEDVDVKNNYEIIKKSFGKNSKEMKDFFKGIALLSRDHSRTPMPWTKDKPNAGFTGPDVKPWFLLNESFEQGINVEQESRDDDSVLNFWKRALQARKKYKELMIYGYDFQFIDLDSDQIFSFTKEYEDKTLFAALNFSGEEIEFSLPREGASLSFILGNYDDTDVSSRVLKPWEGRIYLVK
Sequence of Beta-glucosidase A (P10482 whole entry): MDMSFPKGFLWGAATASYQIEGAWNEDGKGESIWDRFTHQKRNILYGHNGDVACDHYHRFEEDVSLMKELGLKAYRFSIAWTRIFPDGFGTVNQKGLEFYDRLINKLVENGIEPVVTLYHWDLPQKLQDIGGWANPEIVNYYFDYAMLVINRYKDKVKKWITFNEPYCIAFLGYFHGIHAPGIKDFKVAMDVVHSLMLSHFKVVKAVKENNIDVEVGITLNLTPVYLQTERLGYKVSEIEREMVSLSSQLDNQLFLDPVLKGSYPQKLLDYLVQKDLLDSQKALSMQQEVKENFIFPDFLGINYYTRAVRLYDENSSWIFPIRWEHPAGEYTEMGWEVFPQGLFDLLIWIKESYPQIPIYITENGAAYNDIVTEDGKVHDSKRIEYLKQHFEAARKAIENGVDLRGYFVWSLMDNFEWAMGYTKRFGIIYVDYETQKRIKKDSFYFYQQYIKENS

As to `C[C@H]1CC[C@@H]2[C@H](O)[C@H](O)[C@@H](CO)N21` (relative stereo), the outcome in [1], in test [2], in test [3], in test [4], in [5] and in [6] was inactive. In addition, the result in test [7] was inactive.

The IC50 is the midpoint of a concentration-inhibition curve. As to `C[C@@H]1CC[C@@H]2[C@@H](O)[C@@H](O)[C@@H](CO)N12` (relative stereo) [HYACINTHACINE A5], the result in test [1], in test [2], in test [3], in test [4], in test [5] and in test [6] was inactive. The outcome in test [7] was inactive. Moreover, the IC50 in [8] is 110 µM.

With `C[C@@H]1CC[C@@H]2[C@H](O)[C@H](O)[C@@H](CO)N12` (relative stereo), the outcome in test [1], in test [2], in [3], in test [4], in [5] and in test [6] was inactive. In addition, the result in test [7] was inactive.

Consider `C[C@@H]1C[C@H](O)[C@@H]2[C@H](O)[C@H](O)[C@@H](CO)N21` (relative stereo) [HYACINTHACINE B5], for which the outcome in test [1], in test [2], in [3], in test [4], in test [5] and in test [6] was inactive. Moreover, the result in [7] was inactive. Further, in [8], inhibition was half-maximal at 110 µM (IC50).

One may read the inhibition as the drop in the measured response relative to a control, in per cent. Regarding `CC(O)[C@H]1N[C@H](CO)[C@@H](O)[C@@H]1O` (single isomer, unassigned), the IC50 in [9] is 9.2 µM; in test [10], 35 µM; in [11], 3.4 µM; in test [12], 85 µM; in test [13], 6.7 µM. Also, the inhibition in [2], in test [3] and in test [14] was below 50% throughout.

With `C[C@H]1CC[C@@H]2[C@H](O)[C@H](O)[C@H](CO)N21` (relative stereo), the result in test [15], in test [1], in test [2], in [3], in [4] and in [5] was inactive. Moreover, the result in test [6] and in test [7] was inactive.

As for `C[C@@H]1C[C@H](O)[C@@H]2[C@H](O)[C@@H](O)[C@@H](CO)N21` (relative stereo), the outcome in test [1], in test [2], in [3], in [4], in test [5] and in test [6] was inactive. Moreover, the result in test [7] was inactive.

With `OC[C@H]1NC[C@@H](O)[C@H](O)[C@@H]1O`, the concentration for half-maximal inhibition (IC50) in test [16] amounted to 1.8 µM. Besides, the inhibition in [15], in [2], in test [4], in test [6], in test [17] and in [14] was below 50% in each case.

With `OC[C@H]1NC[C@H](O)[C@@H](O)[C@@H]1O` [DUVOGLUSTAT], the 50% inhibitory concentration (IC50) in [9] came out at 0.05 µM; in [16], 850 µM. Besides, the inhibition in test [15], in test [1] and in [2] was below 50% each time.

On to `OCC(O)[C@H]1N[C@H](CO)[C@@H](O)[C@@H]1O` (single isomer, unassigned), for which the IC50 is 95 µM in [9]; 53 µM in test [10]; 4.4 µM in test [11]; 220 µM in test [12]; 3.2 µM in test [13]. Moreover, the inhibition in test [2], in test [3] and in test [14] was below 50% throughout.
